This sample holds only a part of the variants without activity. A value given as a limit tells only on which side of the number the result lay.

The results in this text go back to the RNAGym collection of RNA variant scans (doi:10.1126/science.aae0568).

B1: tRNA (parent)
chain: GUUCCGUUGGCGUAAUGGUAACGCGUCUCCCUCCUAAGGAGAAGACUGCGGGUUCGAGUCCCGUACGGAACG

The data set covers variants of B1. The experiment in a line: yeast fitness relative to wild type (ratio to wild type); higher = fitter; tRNA-Arg(CCU), competitive growth, 37 C, YPD. An outline of the steps: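 Variants of the tRNA-Arg(CCU) gene, chemically synthesised with a 3% per-site mutation rate at 69 sites, were placed at the native genomic locus in Saccharomyces cerevisiae. The pooled strains were competed in YPD at 37°C for 24 hours in six parallel replicates. Gene amplicons from the start population and from each end population were read by 100-nucleotide paired-end sequencing. Darwinian fitness relative to wild type came from changes in genotype frequencies; genotypes needed ≥ 100 starting reads, and estimates < 0.5 were set to 0.5.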
For the variant GUUCCGUUGGCGUAAUGGCAACGCGUCUCCCUCCUAAGGAGAGGACUGCGGGUUCGAGUCCCGUACGGAACG, the yeast fitness was found to be 1.07.

Consider GUUCCGUUGGCGUAAUGGUAACGCGUCUCCCUCCUAAGGAGAAGACCGCGGGUUCGAGUCCCGUAUGGAACG, for which the yeast fitness worked out at 0.963.

Consider GUUCCGUUGGCGUAAUGGUAAGGCGUCUCCCUCGUAAGGCGAAGACUGCGGGUUCGAGUCCCGUACGGUACG, for which the yeast fitness came to 0.769.

For the variant GUUCUGUUGGCGUAAUGGUUACGCGUCUCCCUCCUAAGGCGAAGACUGCGGGUUCGAGUCCCGUACGGAACG, the yeast fitness is ≤ 0.5.

As for GUUCCGUGGGCGUAAUGGAAACGCGUCUCCCUCCUAAGGAGAAGACUGCGGGUACGUGUCCCGUAUGGAACG, the yeast fitness was 0.576.

In the case of GUUCCGUUGGCGGAAUGGUAACGCGUCUCCCUCCCAAAGAGUAGACUGCGGGUUCGACUCCCGUACGGAACG, the yeast fitness was ≤ 0.5.

For GUUCCGUUGGCGUAAUGGUAACGCGUCUCCCUCCUAAGGAGAAGACUGCCAGUUUGAGUCCCGUACGGAACG, the yeast fitness was 0.549.

On to GUUCCAUCGGCGUAAUGGUAACGCGUCUCCGUCCUAAGGAGAAGACUGCGGGUUCGAGUGCCGUACGGAACG, for which the yeast fitness was ≤ 0.5.

Consider GUUCCGUUGGCGUAAUGGUAAUGCGUCUCCCUCCUAAGGAGAAGACUGCGGGUGCGAGUCCCGUGCGUACCG, for which the yeast fitness was ≤ 0.5.

For the variant GUUCCGAUGGCGUAAUGGUAACCCGUCUCCCUCGGAAGGUGAAGACUGCGGGUUCGAGUCCCGUACGGACCG, the yeast fitness is ≤ 0.5.

Consider GUUUCGUUGGCGUAAUGGUAACGUGUCUCCCUCCUCAGGAGAAGACUGCGGGUUCGAGUCCGGUAAGGAACG, for which the yeast fitness was ≤ 0.5.

For the variant GUUCCGUUGGCGCAAUGGUAACGCGCCUCCCUCCUAAGGAGAAGACUGCGGGUUCGAGUCCCGUCCGGAACG, the yeast fitness amounted to 0.661.

For GUUCCGUUGGCGUAAUGGUAACGCGUCUCCCUCUUAAGGAGAAGAGUGCGGGUUCGAGUCCCGUUCGGAACG, the yeast fitness worked out at 0.563.

In the case of GUUCAGUUGGCGUAAUGGAAACGCGUCUCCCUCCUAAGGAGAAGACUGCGGGUUCGAGUCCCGUACGGAACG, the yeast fitness amounted to 0.843.

In the case of GUUCCGUUGGCGUUAUGGUAACGCGUCUCCCUCCUAAGGAGAAGUCAGCGGGUUCGAGUCCCGUACGGAACG, the yeast fitness was ≤ 0.5.

As for GUUCCGUUAGCGUGAUGGUAACGCGUCUCCCUCCUAAGGAGAAGACUGCGGGUUCGAGUCCCGUACGGAACG, the yeast fitness came to 0.908.

Take GUUCCGUUGGCGUAAUGGUAUCGCGUCUCCCUCCUAAGGAGAAGACUGCGAGUUCGAGUCCCGUACGGAACG: the yeast fitness stood at 0.751.

In the case of GUUCCGUUGGCGUAAUGGUAACGCGUCUCCCUCCUAGGGAGAAGUCUGCGGGUUCGAGUCCCGUACGGAACG, the yeast fitness is 0.684.

For GUUCCGUUGGGGUAAUGGUCACGGGUCUCCCUCCUAGGGAGAAGACUGCGGGUUCGAGUCCCGUACGGAACG, the yeast fitness amounted to 0.542.

As to GUUCCGUUGGCGUAAUGGUAACGAGUCUCCCUCCUAAGGAGAAGACUGAGGGUUCGAGUCCCGUACGGAACG, the yeast fitness worked out at 0.577.

In the case of GUUCCGUUGGCGUAAUGGUAACGCGUCUCGCUCCUAAGGAGAAGAGUGCGGGUUCGAGUCCCGUACGGUACG, the yeast fitness turned out to be 0.586.

For GUUCUGUUGGCGUAAUGGUAACGCGUCUCCCUCCUAAGGAGAAGACUGCGGGUUCGACUCCCGUAGGGAACG, the yeast fitness was ≤ 0.5.

Turning to GUUCUGAUGGCGUAAUGGUAACGCGUCUCCCUCCUAAGGAGAAGACUGCGGGUUCGAGUCCCGUACGGAACG, the yeast fitness turned out to be 0.772.

Regarding GUUCCGUUGGCGUAAUGGUAACGCGUCUCCCUCCUAGGGAGAAGAUUGCGGGUUCGAGUCCCGUACGGAACG, the yeast fitness worked out at 0.722.

On to GUUCCGUUAGCGUAAUGGUAACGCGUCUCCCUCCUAAGGAGAAGACUGCGGGUUCAAGUCCCGUACAGAACG, for which the yeast fitness turned out to be 0.632.

For the variant GUUCCGUUGGGGUAAUGGUAACGCGUCUCCCUCCUAAGGAGAGGACUGCGGGUUCGAGUCCCGUACGGAACG, the yeast fitness stood at 0.641.

With GUUCCGUUGGCGUAAUGGUAACGCGUCCCCAUCCUAAGGAGAAGACUGCGGGUUCGAGUCCCGUACGGAACG, the yeast fitness worked out at 0.784.

Turning to GUUCCGUUGGCGUAAUGGUAAAGCGUCUCCCUCCUAGGGAGAAGACUGCGGGUUCGAGUGCCGGACGGAACG, the yeast fitness is ≤ 0.5.

Consider GUUCCGCUGGCGUAAUGGUAAUGCGUCUGCCUCCUAAGGAGAAGACUGCGGGUUCGAGUCCCGUACGGAACG, for which the yeast fitness was ≤ 0.5.

As to GUUCCGUUGGCGUAAUGGUAACGCGUCUCCCUCCUAAGGAGACGACUGCGGGUUCGAGUCCCGUACGAAACG, the yeast fitness came out at 0.922.

With GUUCCGUUGGCGUAAUAGUAACGCGUCUCGCUCCUAAGGAGAAGACUACGGGCUCGAGUCCCGUACGGAACG, the yeast fitness was ≤ 0.5.

In the case of GUUCCGUUGGCGUAAUGGUAACGCGUCUCCCUCCUAAGGAGAAGACUCCGGGUUCGAGUCCCGUAUGGAACG, the yeast fitness stood at 0.932.

Take GUUCCGUUGGAGUAAUGGUACCGCGUCUCCCUCCUAAGGAGAAGACUGCGCGUUCGAGGCCCGUACGGAACG: the yeast fitness is ≤ 0.5.

Regarding GUUCCGUUGGCGUAAUGGUGACGCGUCUCCCUCCUAAGGAGAAGACUGCGGGUUCGAGUCCCGUUCGGAACG, the yeast fitness came to 0.901.

Consider GUUCCCUUGGCGUAAUGGUAACGCGUCUCCCUGCUUACGAGAAGACUGCGGGUUCGAGUCCCGUGCGGAACG, for which the yeast fitness was ≤ 0.5.

GUUCCGUUCGCGUAAUGGUAACGGGUCUCCCUCCUAAGGAGAAGACUGCGGGUUCGAGUCCCGUACGGAACG: the yeast fitness was ≤ 0.5.

For GUUCCGCUGGCGUAGUGGUUACGGGUCUCCCUCCCCAGGAGAAGACUGCGGGUUCGAGUCCCGUAUGGAACG, the yeast fitness is ≤ 0.5.

GAUCCGUUGGCGUAAUGGUAUCGCGUCUCCCUCCUAAGGAGAAGACUGCAGGUUCGAGUCCCGUACGGAACG: the yeast fitness is ≤ 0.5.
